Experimental data from ChEMBL document CHEMBL1153899, “Discovery of benzothiazole derivatives as efficacious and enterocyte-specific MTP inhibitors” (Bioorg Med Chem Lett, 2009).
The source made the active and inactive calls. The calls are words filed in the database; no cut-off is given here.

Tests used:
[1] = Half life in Sprague-Dawley rat plasma at 100 mg/kg, po; assay type: ADME, organism-based; parameters: dose 100 mg/kg, route oral
Method in brief: (§1)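 Dose-proportionality PK in Sprague–Dawley rats (n = 3) given single oral doses of 3, 10, 30 or 100 mg/kg. Liver and plasma were sampled at 0.5, 1, 2, 4 and 8 h and assayed for drug concentration to derive Cmax, AUC(0–∞) and T1/2.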

[2] = system: Mus musculus; assay: Increase in peptide YY level in 3-day high fat diet fed C57BL/6 mouse at 3 mg/kg, po daily for 3 days; assay type: functional, organism-based; parameters: dose 3 mg/kg
Method in brief: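 C57BL/6 male mice (n = 9) on high-fat diet were dosed po once daily for 3 days with vehicle (5% PEG400, 0.25% Tween 80, 94.25% H2O) or test article, then given a final morning dose. Blood was taken at 30 min, 2 h and 6 h, and PYY was measured by EIA kit. Statistics by Student's t test.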

[3] = Half life in Sprague-Dawley rat at 1 mg/kg, iv; assay type: ADME, organism-based; parameters: dose 1 mg/kg, route intravenous; conditions: in vivo
[4] = Half life in Sprague-Dawley rat liver at 10 mg/kg, po; assay type: ADME, organism-based; parameters: dose 10 mg/kg, route oral; method in brief: as §1
[5] = system: Mus musculus; assay: Decrease in plasma glucose level in 28-day diet-induced obesity C57BL/6 mouse model at 1 to 3 mg/kg, po daily for 4 weeks; assay type: functional, organism-based
Method in brief: (§2)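 C57BL/6 male mice were fed high-fat diet for 4 weeks beforehand to about 40 g and kept on it throughout. Groups of n = 10 were dosed po once daily for 4 weeks at 1 or 3 mg/kg, or vehicle (5% PEG400, 0.25% Tween 80, 94.25% H2O). Food was weighed and replaced with pre-weighed food 3 times weekly. Fed plasma glucose was taken at 2 weeks and insulin at 4 weeks.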

[6] = system: Mus musculus; assay: Increase in body weight in 28-day diet-induced obesity C57BL/6 mouse model at 1 mg/kg, po daily for 4 weeks; assay type: functional; method in brief: as §2
[7] = Half life in Sprague-Dawley rat liver at 100 mg/kg, po; assay type: ADME, organism-based; parameters: dose 100 mg/kg, route oral; method in brief: as §1
[8] = Half life in Sprague-Dawley rat liver at 3 mg/kg, po; assay type: ADME, organism-based; parameters: dose 3 mg/kg, route oral; method in brief: as §1
[9] = Cmax in Sprague-Dawley rat liver at 100 mg/kg, po; assay type: ADME, organism-based; parameters: dose 100 mg/kg, route oral; method in brief: as §1
[10] = Inhibition of MTP from dog liver microsomes by scintillation counting; parameters: species or system Canis lupus familiaris, Microsome
[11] = system: Mus musculus; assay: Decrease in plasma triglyceride level in […] C57BL/6 mouse at 10 mg/kg, po daily for 3 days measured after 6 hrs; assay type: functional; parameters: scale not given: the % may be the effect or the level left
[12] = Cmax in Sprague-Dawley rat liver at 3 mg/kg, po; assay type: ADME, organism-based; parameters: dose 3 mg/kg, route oral; method in brief: as §1
[13] = Cmax in Sprague-Dawley rat at 1 mg/kg, iv; assay type: ADME, organism-based; parameters: dose 1 mg/kg, route intravenous; conditions: in vivo
[14] = AUC (0 to infinity) in Sprague-Dawley rat plasma at 30 mg/kg, po; assay type: ADME, organism-based; parameters: time infinity, dose 30 mg/kg, route oral; method in brief: as §1
[15] = Cmax in Sprague-Dawley rat at 3 mg/kg, po; assay type: ADME, organism-based; parameters: dose 3 mg/kg, route oral; conditions: in vivo
[16] = system: Mus musculus; assay: Decrease in plasma triglyceride level in 28-day diet-induced obesity C57BL/6 mouse model at 1 to 3 mg/kg, po daily for 4 weeks; assay type: functional, organism-based; method in brief: as §2
[17] = Cmax in Sprague-Dawley rat plasma at 10 mg/kg, po; assay type: ADME, organism-based; parameters: dose 10 mg/kg, route oral; method in brief: as §1
[18] = Tmax in Sprague-Dawley rat at 3 mg/kg, po; assay type: ADME, organism-based; parameters: dose 3 mg/kg, route oral; conditions: in vivo
Method in brief: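 Rats dosed orally at 3 mg/kg; Cmax, Tmax, oral half-life and AUC determined from plasma, and oral bioavailability (%F) calculated against the 1 mg/kg IV bolus.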

[19] = system: Mus musculus; assay: Decrease in insulin level in 28-day diet-induced obesity C57BL/6 mouse model at 3 mg/kg, po daily for 4 weeks; assay type: functional, organism-based; parameters: dose 3 mg/kg; method in brief: as §2
[20] = Cmax in Sprague-Dawley rat plasma at 30 mg/kg, po; assay type: ADME, organism-based; parameters: dose 30 mg/kg, route oral; method in brief: as §1
[21] = AUC (0 to infinity) in Sprague-Dawley rat at 1 mg/kg, iv; assay type: ADME, organism-based; parameters: time infinity, dose 1 mg/kg, route intravenous; conditions: plasma
[22] = AUC (0 to infinity) in Sprague-Dawley rat plasma at 10 mg/kg, po; assay type: ADME, organism-based; parameters: time infinity, dose 10 mg/kg, route oral; method in brief: as §1
[23] = system: HepG2; assay: Inhibition of apoB secretion in human HepG2 cells after 40 hrs by ELISA; assay type: functional, cell-based; conditions: HepG2, 40 h
[24] = system: Mus musculus; assay: Increase in peptide YY level in 3-day high fat diet fed C57BL/6 mouse at 10 mg/kg, po daily for 3 days; assay type: functional, organism-based; parameters: dose 10 mg/kg
[25] = system: Mus musculus; assay: Decrease in total cholesterol level in 28-day diet-induced obesity C57BL/6 mouse model at 1 to 3 mg/kg, po daily for 4 weeks; assay type: functional, organism-based
[26] = system: Mus musculus; assay: Decrease in plasma triglyceride level in […] C57BL/6 mouse at 3 mg/kg, po daily for 3 days measured after 6 hrs; assay type: functional; parameters: scale not given: the % may be the effect or the level left
Method in brief: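 Lean C57BL/6 mice were given high-fat diet for 1 week, then dosed orally once daily in the evening for 3 days. Food intake and body weight were recorded daily. At the end a morning dose was given, and blood was drawn at 30 min, 2 h and 6 h for plasma triglycerides.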

[27] = AUC (0 to infinity) in Sprague-Dawley rat plasma at 100 mg/kg, po; assay type: ADME, organism-based; parameters: time infinity, dose 100 mg/kg, route oral; method in brief: as §1
[28] = system: Mus musculus; assay: Decrease in total food intake in 3-day high fat diet fed C57BL/6 mouse at 10 mg/kg, po daily for 3 days; assay type: functional; parameters: scale not given: the % may be the effect or the level left
[29] = Half life in Sprague-Dawley rat at 3 mg/kg, po; assay type: ADME, organism-based; parameters: dose 3 mg/kg, route oral; conditions: in vivo

half-life [1]: 5.44 h | half-life [3]: 2 h | half-life [4]: 19.4 h | half-life [7]: 6.44 h | half-life [8]: 10.7 h | Cmax [9]: 84 µg/kg | IC50 [10]: 11.2 nM | Cmax [12]: 57 µg/kg | Cmax [13]: 5980 ng/mL | AUC(0-inf) [14]: 510 ng·h/mL | Cmax [15]: 22.2 ng/mL | Cmax [17]: 58 ng/mL | Tmax [18]: 0.5 h | Cmax [20]: 49.5 ng/mL | AUC(0-inf) [21]: 976 ng·h/mL | AUC(0-inf) [22]: 224 ng·h/mL | IC50 [23]: 6.2 nM | AUC(0-inf) [27]: 598 ng·h/mL | half-life [29]: 2.13 h
Structure (SMILES): CC(C)c1ccc(-c2ccccc2C(=O)Nc2ccc3nc(C(=O)N[C@H](C(=O)N(C)Cc4ccc(F)cc4)c4ccccc4)sc3c2)cc1
Activity [2]: Active | Activity [5]: Active | Activity [6]: 1% | Activity [11]: 45% | Activity [16]: Active | Activity [19]: Active | Activity [24]: Active | Activity [25]: Active | Activity [26]: 11% | Activity [28]: 19%
